The values below come from ChEMBL document CHEMBL5390270, “Synthesis, anti-inflammatory activity, inverse molecular docking, and acid dissociation constants of new naphthoquinone-thiazole hybrids” (Bioorg Med Chem, 2023).

Structures are written as SMILES. The source made the active and inactive calls. The calls are words filed in the database; no cut-off is given here.

What all share (type): functional, cell-based
In experiment [1] the test system is J774.2. The experiment can be described thus: Antiproliferative activity against LPS-stimulated mouse J774.2 cells assessed as reduction in cell viability at 1 to 5 ug/mL incubated for 1 day in presence of LPS by trypan blue staining analysis. As to conditions: dose 1-5 µg/ml. The essentials:
(§1)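 J774.2 macrophages in RPMI 1640 with 10 % FBS, antibiotics and sodium pyruvate, 37 °C, 5 % CO₂. Cells were exposed for 1 day to molecules at 1, 2 and 5 µg/mL with or without LPS, with SA at 5 µg/mL as control. Supernatants were removed, cells washed in PBS, then counted with trypan blue to give viability. N = 3.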

For experiment [2], the system named is J774.2. The experiment can be described thus: Antiinflammatory activity in LPS-stimulated mouse J774.2 cells assessed as reduction in IL-6 production at 2 to 5 ug/ml […] by ELISA analysis. The note with it: dose 2-5 µg/ml. The method in brief:
(§2)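 J774.2 macrophages in RPMI 1640 with 10 % FBS, 1 % penicillin/streptomycin and sodium pyruvate, 24-well plates, 37 °C, 5 % CO₂. Cells were stimulated for 1 day with test molecules at 1, 2 and 5 µg/mL plus LPS. SA at 5 µg/mL served as control. Supernatant TNF-α or IL6 was read by sandwich ELISA: biotin-antibody, streptavidin-HRP, TMB, absorbance at 450 nm. N = 3.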

For experiment [3], the system named is J774.2. The experiment can be described thus: Antiproliferative activity against LPS-stimulated mouse J774.2 cells assessed as reduction in cell viability at 1 to 5 ug/mL incubated for 1 day by trypan blue staining analysis. The note with it: dose 1-5 µg/ml. The method in brief: as §1
Experiment [4] concerns J774.2. The experiment can be described thus: Antiinflammatory activity in mouse J774.2 cells assessed as reduction in TNF-alpha level at 1 to 5 ug/mL […] by ELISA analysis. The note with it: dose 1-5 µg/ml. The method in brief:
(§3)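 J774.2 macrophages were cultured in RPMI 1640 with 10 % FBS, antibiotics and sodium pyruvate at 37 °C, 5 % CO₂. Cells received molecules at 1, 2 and 5 µg/mL for 1 day without LPS. Supernatant TNF-α or IL6 was quantified by sandwich ELISA with TMB read-out at 450 nm. N = 3.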

Experiment [5] deals with J774.2. The experiment can be described thus: Antiinflammatory activity in LPS-stimulated mouse J774.2 cells assessed as reduction in TNF-alpha level at 5 ug/mL incubated for 12 hrs by ELISA analysis. The note with it: dose 5.0 µg/ml, time 24.0 hrs, in the assay text read “24 hrs” for “12 hrs”. The essentials:
as §2

In experiment [6] the test system is J774.2. The experiment can be described thus: Antiinflammatory activity in mouse J774.2 cells assessed as reduction in IL-6 production at 1 to 5 ug/mL […] by ELISA analysis. As to conditions: dose 1-5 µg/ml. The essentials:
as §3
A general note: In an ELISA, binding on a coated surface is turned into a signal by an enzyme label.

Experiment [7] has as its system J774.2. The experiment can be described thus: Antiinflammatory activity in LPS-stimulated mouse J774.2 cells assessed as reduction in TNF-alpha level at 1 to 5 ug/mL incubated for 12 hrs by ELISA analysis. As to conditions: dose 1-5 µg/ml, time 24.0 hrs, in the assay text read “24 hrs” for “12 hrs”. The essentials:
as §2

Experiment [8] deals with J774.2. The experiment can be described thus: Antiinflammatory activity in LPS-stimulated mouse J774.2 cells assessed as reduction IL-6 production at 5 ug/mL […] by ELISA analysis. As to conditions: dose 5.0 µg/ml. The method in brief:
as §2

The test system of experiment [9] is J774.2. The experiment can be described thus: Antiinflammatory activity in LPS-stimulated mouse J774.2 cells assessed as reduction in TNF-alpha level at 1 to 2 ug/mL […] by ELISA analysis. The note with it: dose 1-2 µg/ml. The essentials:
as §2

For experiment [10], the system named is J774.2. The experiment can be described thus: Antiinflammatory activity in LPS-stimulated mouse J774.2 cells assessed as reduction IL-6 production at 2 to 5 ug/mL incubated for […] by ELISA analysis. The note with it: dose 2-5 µg/ml. The essentials: as §2
In experiment [11] the test system is J774.2. The experiment can be described thus: Antiinflammatory activity in LPS-stimulated mouse J774.2 cells assessed as reduction in IL-6 production at 1 ug/ml incubated for […] by ELISA analysis. As to conditions: dose 1.0 µg/ml. The essentials: as §2
Experiment [12] has as its system J774.2. The experiment can be described thus: Antiinflammatory activity in LPS-stimulated mouse J774.2 cells assessed as reduction in IL-6 production at 1 to 5 ug/ml […] by ELISA analysis. As to conditions: dose 1-5 µg/ml. The essentials: as §2

For `NC1=C(n2c(-c3ccc(Cl)cc3)cs/c2=N\C(=O)c2cccc([N+](=O)[O-])c2)C(=O)c2ccccc2C1=O`, the outcome in experiment [1], in experiment [3], in experiment [4] and in [6] was inactive. For the same compound, the outcome in [2] and in experiment [5] was Active.

In the case of `NC1=C(n2c(-c3ccccc3)cs/c2=N\C(=O)c2ccc([N+](=O)[O-])cc2)C(=O)c2ccccc2C1=O`, the result in experiment [1], in experiment [7], in experiment [3], in experiment [4] and in experiment [6] was inactive.

For the compound `NC1=C(n2c(-c3ccc(Br)cc3)cs/c2=N\C(=O)c2ccc(Cl)c([N+](=O)[O-])c2)C(=O)c2ccccc2C1=O`, the outcome in experiment [1], in [3], in [4] and in [6] was inactive. Also, the result in experiment [8] was Active.

Turning to `NC1=C(n2c(-c3ccc(F)cc3)cs/c2=N\C(=O)c2ccc([N+](=O)[O-])cc2)C(=O)c2ccccc2C1=O`, the result in experiment [1], in [3], in experiment [4] and in experiment [6] was inactive. For the same compound, the outcome in [7] was Active.

On to `NC1=C(n2c(-c3ccc(Cl)cc3)cs/c2=N\C(=O)c2ccc([N+](=O)[O-])cc2)C(=O)c2ccccc2C1=O`, for which the result in experiment [1], in experiment [3], in experiment [4] and in [6] was inactive. The outcome in experiment [7] was Active.

Turning to `NC1=C(n2c(-c3ccccc3)cs/c2=N\C(=O)c2cccc([N+](=O)[O-])c2)C(=O)c2ccccc2C1=O`, the outcome in [1], in experiment [3], in experiment [9], in experiment [4] and in experiment [6] was inactive. Besides, the result in experiment [5] was Active.

For `NC1=C(n2c(-c3ccc(F)cc3)cs/c2=N\C(=O)c2cccc([N+](=O)[O-])c2)C(=O)c2ccccc2C1=O`, the outcome in experiment [1], in [3], in experiment [4] and in experiment [6] was inactive.

As to `NC1=C(n2c(-c3ccc(Cl)cc3)cs/c2=N\C(=O)c2ccc(Cl)c([N+](=O)[O-])c2)C(=O)c2ccccc2C1=O`, the result in experiment [10] was Active. In addition, the outcome in experiment [1], in [11], in experiment [3], in [4] and in [6] was inactive.

Take `NC1=C(n2c(-c3ccc(Br)cc3)cs/c2=N\C(=O)c2ccc([N+](=O)[O-])cc2)C(=O)c2ccccc2C1=O`: the outcome in [1], in experiment [3], in [4] and in experiment [6] was inactive. The outcome in experiment [7] was Active.

Turning to `NC1=C(n2c(-c3ccc(F)cc3)cs/c2=N\C(=O)c2ccc(Cl)c([N+](=O)[O-])c2)C(=O)c2ccccc2C1=O`, the result in [1], in experiment [3], in [4] and in experiment [6] was inactive.

With `NC1=C(n2c(-c3ccc(Br)cc3)cs/c2=N\C(=O)c2cccc([N+](=O)[O-])c2)C(=O)c2ccccc2C1=O`, the result in [1], in [3], in experiment [4] and in experiment [6] was inactive. In addition, the outcome in experiment [12] was Active.

Consider `NC1=C(n2c(-c3ccccc3)cs/c2=N\C(=O)c2ccc(Cl)c([N+](=O)[O-])c2)C(=O)c2ccccc2C1=O`, for which the result in [1], in [3], in [4] and in experiment [6] was inactive. Besides, the outcome in [12] was Active.
